{"source": "ChEMBL document CHEMBL1150157", "about": "“Five new steroidal saponins from Solanum chrysotrichum leaves and their antimycotic activity” (2002)", "assay_type_in_all_cases": "functional", "key": {"Candida albicans": {"system": "Candida albicans", "experiment": "Antimicrobial activity against Candida albicans ATCC 10231 after 24 hrs by agar dilution method", "outline": "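C. albicans kept on Sabouraud glucose agar, which also served as the assay medium. Pure compounds in DMSO were diluted 2-fold serially (400–3.125 µg/mL) into the agar, final DMSO ≤2%. An inoculum of 10^5 cells/mL (hemocytometer) was spotted with a 0.010 mL calibrated loop. Plates were held at 29 °C for 24 h, in triplicate. MIC was the lowest concentration inhibiting visible growth.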"}, "Trichophyton rubrum": {"system": "Trichophyton rubrum", "experiment": "Antimicrobial activity against Trichophyton rubrum ATCC 28188 after 72 hrs by agar dilution method", "details": "ATCC 28188, 72 h", "outline": "(§1)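 Dermatophytes maintained on potato dextrose agar at 27 °C. Assayed by agar dilution on Sabouraud glucose agar. Pure compounds in DMSO were serially diluted 2-fold (400–3.125 µg/mL) into the medium, with final DMSO ≤2%. Spots of 10^6 spores/mL (hemocytometer count) were applied with a 0.010 mL loop. Plates ran at 29 °C for 72 h, in triplicate. MIC was the lowest concentration with no visible growth.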"}, "[1]": {"system": "Trichophyton mentagrophytes", "experiment": "Antimicrobial activity against Trichophyton mentagrophytes ATCC 28185 after 72 hrs by agar dilution method", "details": "ATCC 28185, 72 h", "outline": "as §1"}, "Aspergillus niger": {"system": "Aspergillus niger", "experiment": "Antimicrobial activity against Aspergillus niger ATCC 10335 after 48 hrs by agar dilution method", "details": "ATCC 10335, 48 h", "outline": "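A. niger maintained on potato dextrose agar at 27 °C. Tested by agar dilution on Sabouraud glucose agar with 2-fold serial DMSO dilutions of pure compounds (400–3.125 µg/mL) added to the medium, final DMSO ≤2%. Inoculum was 10^6 spores/mL, hemocytometer-counted, applied by 0.010 mL loop. Incubation at 29 °C for 48 h, in triplicate. MIC was the lowest concentration preventing visible growth.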"}}}
{"molecule": "NYSTATIN", "values": [{"measurement": "MIC", "setting": "Candida albicans", "value": 8, "unit": "µg/mL"}]}
{"molecule": "C[C@@H]1CC[C@@]2(OC1)O[C@H]1C[C@H]3[C@@H]4C[C@H](O[C@@H]5O[C@H](C)[C@@H](O)[C@H](O[C@@H]6OC[C@@H](O)[C@H](O)[C@H]6O)[C@H]5O)[C@H]5C[C@@H](O)CC[C@]5(C)[C@H]4CC[C@]3(C)[C@H]1[C@@H]2C", "values": [{"measurement": "MIC", "setting": "Candida albicans; ATCC 10231, 24 h", "value": 200, "unit": "µg/mL"}, {"measurement": "MIC", "setting": "Trichophyton rubrum", "value": 12.5, "unit": "µg/mL"}, {"measurement": "MIC", "setting": "[1]", "value": 12.5, "unit": "µg/mL"}, {"measurement": "MIC", "setting": "Aspergillus niger", "value": 100, "unit": "µg/mL"}]}
{"molecule": "C[C@H]1CO[C@@]2(O[C@H]3C[C@H]4[C@@H]5C[C@H](O[C@@H]6O[C@H](C)[C@@H](O)[C@H](O[C@@H]7O[C@@H](C)[C@H](O)[C@@H](O)[C@H]7O)[C@H]6O)[C@H]6C[C@@H](O)CC[C@]6(C)[C@H]5CC[C@]4(C)[C@H]3[C@@H]2C)[C@@H](O)C1", "values": [{"measurement": "MIC", "setting": "Candida albicans; ATCC 10231, 24 h", "value": 200, "unit": "µg/mL"}, {"measurement": "MIC", "setting": "Trichophyton rubrum", "value": 200, "unit": "µg/mL"}, {"measurement": "MIC", "setting": "[1]", "value": 200, "unit": "µg/mL"}, {"measurement": "MIC", "setting": "Aspergillus niger", "value": 200, "unit": "µg/mL"}]}
{"molecule": "C[C@@H]1CC[C@@]2(OC1)O[C@H]1C[C@H]3[C@@H]4C[C@H](O[C@@H]5O[C@H](C)[C@@H](O)[C@H](O)[C@H]5O)[C@H]5C[C@@H](O)CC[C@]5(C)[C@H]4CC[C@]3(C)[C@H]1[C@@H]2C", "values": [{"measurement": "MIC", "setting": "Candida albicans; ATCC 10231, 24 h", "value": 200, "unit": "µg/mL"}, {"measurement": "MIC", "setting": "Trichophyton rubrum", "value": 50, "unit": "µg/mL"}, {"measurement": "MIC", "setting": "[1]", "value": 25, "unit": "µg/mL"}, {"measurement": "MIC", "setting": "Aspergillus niger", "value": "> 400", "unit": "µg/mL"}]}
{"molecule": "C[C@@H]1CC[C@@]2(OC1)O[C@H]1C[C@H]3[C@@H]4C[C@H](O[C@@H]5OC[C@@H](O)[C@H](O)[C@H]5O)[C@H]5C[C@@H](O)CC[C@]5(C)[C@H]4CC[C@]3(C)[C@H]1[C@@H]2C", "values": [{"measurement": "MIC", "setting": "Candida albicans; ATCC 10231, 24 h", "value": 200, "unit": "µg/mL"}, {"measurement": "MIC", "setting": "Trichophyton rubrum", "value": 100, "unit": "µg/mL"}, {"measurement": "MIC", "setting": "[1]", "value": 100, "unit": "µg/mL"}, {"measurement": "MIC", "setting": "Aspergillus niger", "value": "> 400", "unit": "µg/mL"}]}
{"molecule": "C[C@@H]1CC[C@@]2(OC1)O[C@H]1C[C@H]3[C@@H]4C[C@H](O[C@@H]5O[C@H](C)[C@@H](O)[C@H](O[C@@H]6O[C@@H](C)[C@H](O)[C@@H](O)[C@H]6O)[C@H]5O)[C@H]5C[C@@H](O)CC[C@]5(C)[C@H]4CC[C@]3(C)[C@H]1[C@@H]2C", "values": [{"measurement": "MIC", "setting": "Candida albicans; ATCC 10231, 24 h", "value": 200, "unit": "µg/mL"}, {"measurement": "MIC", "setting": "Trichophyton rubrum", "value": 50, "unit": "µg/mL"}, {"measurement": "MIC", "setting": "[1]", "value": 200, "unit": "µg/mL"}, {"measurement": "MIC", "setting": "Aspergillus niger", "value": 400, "unit": "µg/mL"}]}
{"molecule": "Clc1ccc(COC(Cn2ccnc2)c2ccc(Cl)cc2Cl)c(Cl)c1", "note": "(centres undefined) [MICONAZOLE]", "values": [{"measurement": "MIC", "setting": "Trichophyton rubrum", "value": 4, "unit": "µg/mL"}, {"measurement": "MIC", "setting": "[1]", "value": 4, "unit": "µg/mL"}, {"measurement": "MIC", "setting": "Aspergillus niger", "value": 8, "unit": "µg/mL"}]}
